{
  "source": "paper PMC8842743",
  "about": "(Journal of Alzheimer's Disease Reports, 2022)",
  "key": {"[1]": {"molecular_target": "T1, Renin recombinant human enzyme (Homo sapiens, UniProt P00797)", "T1 sequence (P00797 67-406)": "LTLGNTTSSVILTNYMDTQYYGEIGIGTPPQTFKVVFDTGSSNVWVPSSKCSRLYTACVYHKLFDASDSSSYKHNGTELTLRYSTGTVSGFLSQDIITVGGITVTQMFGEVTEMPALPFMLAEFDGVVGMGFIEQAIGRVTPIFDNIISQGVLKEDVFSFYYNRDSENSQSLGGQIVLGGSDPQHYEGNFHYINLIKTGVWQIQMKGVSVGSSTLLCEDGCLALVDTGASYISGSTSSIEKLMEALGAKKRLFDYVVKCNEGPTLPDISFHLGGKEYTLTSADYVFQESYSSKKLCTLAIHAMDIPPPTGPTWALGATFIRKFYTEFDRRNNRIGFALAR", "experiment": "Renin FRET assay", "assay_type": "biochemical", "conditions": "read-out: Renin FRET Assay Absolute IC50; n = 1/2; value (SD)"}, "[2]": {"molecular_target": "Porcine gastric mucosa pepsin (Sus scrofa, UniProt P00791)", "sequence (P00791 60-385)": "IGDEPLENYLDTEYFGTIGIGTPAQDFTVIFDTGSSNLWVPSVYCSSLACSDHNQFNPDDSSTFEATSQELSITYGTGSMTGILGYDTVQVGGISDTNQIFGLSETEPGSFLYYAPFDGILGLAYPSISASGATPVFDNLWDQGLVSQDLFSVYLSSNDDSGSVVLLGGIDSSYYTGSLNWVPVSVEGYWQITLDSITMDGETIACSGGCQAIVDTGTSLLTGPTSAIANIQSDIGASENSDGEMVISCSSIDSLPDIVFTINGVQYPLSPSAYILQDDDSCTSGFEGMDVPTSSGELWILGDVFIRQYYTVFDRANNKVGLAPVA", "experiment": "Pepsin FRET assay", "assay_type": "biochemical", "conditions": "read-out: Pepsin FRET Assay Absolute IC50; n = 2; value (SD)"}, "healthy subjects": {"test_system": "healthy subjects", "experiment": "Clinical safety: adverse events, ECG, laboratory tests", "assay_type": "in vivo, human"}, "[3]": {"experiment": "Plasma and CSF pharmacokinetics in beagle dogs", "assay_type": "in vivo, dog"}, "[4]": {"experiment": "Brain homogenate protein binding", "assay_type": "in vitro ADME, mouse", "conditions": "equilibrium dialysis", "how_it_was_run": "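Fraction unbound was determined in vitro by equilibrium dialysis of mouse brain homogenate or dog plasma. Unbound concentrations were derived by multiplying the total measured concentrations by this fraction unbound.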"}},
  "data": [
    {"smiles": "COc1cnc(C(=O)Nc2ccc(F)c([C@]34CN(c5ncc(F)cn5)C[C@H]3CSC(N)=N4)c2)cn1", "note": "[LY3202626]", "values": [
      {"measurement": "IC50", "setting": "[1]", "value": "> 14", "unit": "µM"},
      {"measurement": "IC50", "setting": "[2]", "value": "> 14", "unit": "µM"},
      {"measurement": "tolerability", "setting": "healthy subjects; Phase 1 study", "value": "generally well tolerated"},
      {"measurement": "clinical laboratory tests, including liver functions tests", "setting": "healthy subjects; healthy subjects, Phase 1", "value": "no clinically significant findings"},
      {"measurement": "electrocardiograms (including QTc interval), ophthalmologic examinations, alertness and attention", "setting": "healthy subjects; healthy subjects, Phase 1", "value": "no clinically significant changes"},
      {"measurement": "Abnormal dreams: number of adverse events (number of subjects)", "setting": "healthy subjects; multiple doses 1 mg, N = 9", "value": "1 (1)"},
      {"measurement": "Burning sensation: number of adverse events (number of subjects)", "setting": "healthy subjects; multiple doses 1 mg, N = 9", "value": "1 (1)"},
      {"measurement": "Constipation: number of adverse events (number of subjects)", "setting": "healthy subjects; multiple doses 1 mg, N = 9", "value": "0 (0)"},
      {"measurement": "Dizziness: number of adverse events (number of subjects)", "setting": "healthy subjects; multiple doses 1 mg, N = 9", "value": "0 (0)"},
      {"measurement": "Dysgeusia: number of adverse events (number of subjects)", "setting": "healthy subjects; multiple doses 1 mg, N = 9", "value": "1 (1)"},
      {"measurement": "Feces discoloured: number of adverse events (number of subjects)", "setting": "healthy subjects; multiple doses 1 mg, N = 9", "value": "0 (0)"},
      {"measurement": "Headache: number of adverse events (number of subjects)", "setting": "healthy subjects; multiple doses 1 mg, N = 9", "value": "0 (0)"},
      {"measurement": "Memory impairment: number of adverse events (number of subjects)", "setting": "healthy subjects; multiple doses 1 mg, N = 9", "value": "0 (0)"},
      {"measurement": "Nightmare: number of adverse events (number of subjects)", "setting": "healthy subjects; multiple doses 1 mg, N = 9", "value": "1 (1)"},
      {"measurement": "Post-lumbar puncture syndrome: number of adverse events (number of subjects)", "setting": "healthy subjects; multiple doses 1 mg, N = 9", "value": "1 (1)"},
      {"measurement": "Postural orthostatic tachycardia syndrome: number of adverse events (number of subjects)", "setting": "healthy subjects; multiple doses 1 mg, N = 9", "value": "0 (0)"},
      {"measurement": "Sunburn: number of adverse events (number of subjects)", "setting": "healthy subjects; multiple doses 1 mg, N = 9", "value": "0 (0)"},
      {"measurement": "Abnormal dreams: number of adverse events (number of subjects)", "setting": "healthy subjects; multiple doses 6 mg, N = 9", "value": "0 (0)"},
      {"measurement": "Burning sensation: number of adverse events (number of subjects)", "setting": "healthy subjects; multiple doses 6 mg, N = 9", "value": "0 (0)"},
      {"measurement": "Constipation: number of adverse events (number of subjects)", "setting": "healthy subjects; multiple doses 6 mg, N = 9", "value": "1 (1)"},
      {"measurement": "Dizziness: number of adverse events (number of subjects)", "setting": "healthy subjects; multiple doses 6 mg, N = 9", "value": "0 (0)"},
      {"measurement": "Dysgeusia: number of adverse events (number of subjects)", "setting": "healthy subjects; multiple doses 6 mg, N = 9", "value": "0 (0)"},
      {"measurement": "Feces discoloured: number of adverse events (number of subjects)", "setting": "healthy subjects; multiple doses 6 mg, N = 9", "value": "2 (2)"},
      {"measurement": "Headache: number of adverse events (number of subjects)", "setting": "healthy subjects; multiple doses 6 mg, N = 9", "value": "0 (0)"},
      {"measurement": "Memory impairment: number of adverse events (number of subjects)", "setting": "healthy subjects; multiple doses 6 mg, N = 9", "value": "0 (0)"},
      {"measurement": "Nightmare: number of adverse events (number of subjects)", "setting": "healthy subjects; multiple doses 6 mg, N = 9", "value": "0 (0)"},
      {"measurement": "Post-lumbar puncture syndrome: number of adverse events (number of subjects)", "setting": "healthy subjects; multiple doses 6 mg, N = 9", "value": "0 (0)"},
      {"measurement": "Postural orthostatic tachycardia syndrome: number of adverse events (number of subjects)", "setting": "healthy subjects; multiple doses 6 mg, N = 9", "value": "0 (0)"},
      {"measurement": "Sunburn: number of adverse events (number of subjects)", "setting": "healthy subjects; multiple doses 6 mg, N = 9", "value": "0 (0)"},
      {"measurement": "Abnormal dreams: number of adverse events (number of subjects)", "setting": "healthy subjects; multiple doses 26 mg, n = 9", "value": "0 (0)"},
      {"measurement": "Burning sensation: number of adverse events (number of subjects)", "setting": "healthy subjects; multiple doses 26 mg, n = 9", "value": "0 (0)"},
      {"measurement": "Constipation: number of adverse events (number of subjects)", "setting": "healthy subjects; multiple doses 26 mg, n = 9", "value": "0 (0)"},
      {"measurement": "Dizziness: number of adverse events (number of subjects)", "setting": "healthy subjects; multiple doses 26 mg, n = 9", "value": "2 (2)"},
      {"measurement": "Dysgeusia: number of adverse events (number of subjects)", "setting": "healthy subjects; multiple doses 26 mg, n = 9", "value": "0 (0)"},
      {"measurement": "Feces discoloured: number of adverse events (number of subjects)", "setting": "healthy subjects; multiple doses 26 mg, n = 9", "value": "9 (9)"},
      {"measurement": "Headache: number of adverse events (number of subjects)", "setting": "healthy subjects; multiple doses 26 mg, n = 9", "value": "0 (0)"},
      {"measurement": "Memory impairment: number of adverse events (number of subjects)", "setting": "healthy subjects; multiple doses 26 mg, n = 9", "value": "1 (1)"},
      {"measurement": "Nightmare: number of adverse events (number of subjects)", "setting": "healthy subjects; multiple doses 26 mg, n = 9", "value": "0 (0)"},
      {"measurement": "Post-lumbar puncture syndrome: number of adverse events (number of subjects)", "setting": "healthy subjects; multiple doses 26 mg, n = 9", "value": "0 (0)"},
      {"measurement": "Postural orthostatic tachycardia syndrome: number of adverse events (number of subjects)", "setting": "healthy subjects; multiple doses 26 mg, n = 9", "value": "1 (1)"},
      {"measurement": "Sunburn: number of adverse events (number of subjects)", "setting": "healthy subjects; multiple doses 26 mg, n = 9", "value": "0 (0)"},
      {"measurement": "serious adverse events", "setting": "healthy subjects; up to a single dose of 45 mg or multiple doses of 26 mg", "value": "no serious adverse events"},
      {"measurement": "mean CSF AUC (3–9 h)", "setting": "[3]; 1.5 mg/kg oral", "value": 0.025, "unit": "µM·h"},
      {"measurement": "mean free plasma AUC (3–9 h)", "setting": "[3]; 1.5 mg/kg oral", "value": 0.028, "unit": "µM·h"},
      {"measurement": "plasma AUC(0-∞)", "setting": "[3]; 1.5 mg/kg oral, mean±SD", "value": "10.812 ± 5.195", "unit": "µM·h"},
      {"measurement": "Cmax", "setting": "[3]; read-out: maximum plasma concentration (Cmax), 1.5 mg/kg oral, mean±SD", "value": "2990 ± 750", "unit": "nM"},
      {"measurement": "free fraction in brain homogenate", "setting": "[4]", "value": 0.026}
    ]}
  ]
}
